For the series, the system named is zebrafish embryos. The series is described as follows: Effects of the fluorogens on zebrafish embryogenesis. It is filed as in vivo. The method, boiled down: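 Wild-type AB zebrafish embryos were raised at 28°C and staged as hours postfertilization. Fluorogen exposure started at 50% epiboly, either as a 1 h pulse or continuously overnight to 24 hpf. At 48 hpf, embryos were examined by brightfield microscopy and scored into three classes: no defect, axis defects, or dead.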

Where [1] appears, read: 5 μM fluorogen during 1 hour at 50% epiboly.
[2] abbreviates: 5 μM fluorogen overnight from 50% epiboly to 24 hpf.

SMILES strings stand for the structures.

As to `COc1cc(C=C2SC(=S)NC2=O)cc(OC)c1O` [HBR-3,5DOM, 4-hydroxy-3,5-dimethoxybenzylidene rhodanine], the “effects on embryos scored at 48 hpf” value under setting [1] is listed as “No deleterious effects” and the “effects on embryos scored at 48 hpf” value under setting [2] is recorded as “No deleterious effects”.
As to `Cc1cc(C=C2SC(=S)NC2=O)ccc1O` [HMBR, 4-hydroxy-3-methylbenzylidene rhodanine], the “effects on embryos scored at 48 hpf” value is, setting by setting: under setting [1], “No deleterious effects”; under setting [2], “No deleterious effects”.

The values above are taken from article PMC7610487 (Nature chemical biology, 2020).
